Bioassay records (PubChem)
A selection: hits, their analogues and other compounds. The true share with any hit is near 0.7%.
GSK3A inh – blockers of GSK3A enzyme activity – biochemical, luminescence, cell-free homogeneous, HTS, primary screen | GSK-3 alpha kinase, ADP-Glo luminescence, 60 min | inhibition, % at 10 µM | 320,000 compounds, 0.1% hits | AID 2650, 2010;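 active means more than half of replicates show inhibition above 20%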;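 further: GST-tagged GSK-3 alpha with peptide substrate and 25 µM ATP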
STK33 kinase inh – inhibitors of purified STK33 kinase, primary screen, biochemical, ADP-Glo luminescence, homogeneous, cell-free. Serine/threonine-protein kinase 33 (Homo sapiens), Q9BYT3. inhibition, % at 10 µM. MBP phosphorylation. AID 2661, 2010. 320,000 compounds, 0.073% hits;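 active means inhibition at or above 25%, using the most active replicate where run in duplicate; inactive means inhibition below 25%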
Target sequence (Q9BYT3 whole entry, looked up): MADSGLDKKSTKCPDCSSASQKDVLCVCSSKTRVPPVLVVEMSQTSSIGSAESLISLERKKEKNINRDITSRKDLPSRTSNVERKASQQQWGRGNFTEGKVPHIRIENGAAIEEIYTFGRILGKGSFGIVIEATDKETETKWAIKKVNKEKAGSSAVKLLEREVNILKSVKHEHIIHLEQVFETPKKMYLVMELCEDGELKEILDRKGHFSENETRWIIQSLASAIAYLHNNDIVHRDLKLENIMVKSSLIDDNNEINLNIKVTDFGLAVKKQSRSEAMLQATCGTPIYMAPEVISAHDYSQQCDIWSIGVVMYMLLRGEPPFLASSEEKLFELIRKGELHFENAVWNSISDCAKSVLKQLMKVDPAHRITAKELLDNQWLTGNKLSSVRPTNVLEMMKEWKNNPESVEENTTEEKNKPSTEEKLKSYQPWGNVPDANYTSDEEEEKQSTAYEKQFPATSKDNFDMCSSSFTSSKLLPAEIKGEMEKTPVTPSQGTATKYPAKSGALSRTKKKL
Rce1 inhib – yeast Rce1p protease inhibitors, primary screen, biochemical, fluorescence, cell-free homogeneous. CAAX prenyl protease 2 (Saccharomyces cerevisiae (strain ATCC 204508 / S288c)), Q03530. yeast membranes, quenched prenylated peptide cleavage fluorescence. calls only. 290,000 compounds, 0.27% hits. AID 2563, 2010;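 active means fall in fluorescence gain of 50% or more versus controls, with final raw signal at or below 3038400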
GSK3B inh – human GSK3beta kinase inhibitors, primary screen, biochemical, cell-free homogeneous, HTS. Glycogen synthase kinase-3 beta (Homo sapiens), P49841. GST-GSK3beta kinase, ADP-Glo luminescence, 60 min; active compounds read low. activity score (negative = inhibition), % at 10 µM. 300,000 compounds, 0.038% hits;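 active means more than half of replicate wells score below -50%, meaning over 50% inhibition versus plate controls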
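Test system: GST-fused GSK3beta enzyme, cell-free | Quantity: 1.6 ng GST-GSK3beta enzyme per well | Reagent: 25 µM ATP with peptide substrate | Schedule: 60 min enzyme reaction, room temperature | Signal: Luminescent ADP-Glo measurement of ADP formed | Read-out basis: Score relative to plate controls | Control set: DMSO and 20 µM GW8510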
Hep lipid drop – inhibitors of hepatocyte lipid droplet formation, primary screen, imaging, high-throughput imaging, BODIPY stain | AML12 mouse hepatocytes, oleate lipid droplets | inhibition, % at 6.5 µM | AID 1656, 2009 | 240,000 compounds, 0.4% hits;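 active means lipid droplet intensity inhibited by at least 50%, with more than 500 cells counted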
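Assay system: AML12 mouse liver cells | Compound: 6.5 µM single-point dosing | Schedule: Overnight exposure | Technique: Fluorescence imaging, 20x objective, two fields per well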
HSV augment – enhancers of HSV replication in host cells, fold increase, host cell viability; HSV replication augmentation in cells; maximum fold increase; 220,000 compounds, 0.005% hits; in the data active means maximum fold increase above about 1.5; tested in PC3 cells
Hits are given with their value.

Results for O=C(c1ccoc1)N1CCCC(N2CCN(c3cccc(Cl)c3)CC2)C1 (stereo unspecified) ?
STK33 kinase inh: inactive; Rce1 inhib: inactive; GSK3B inh: inactive; Hep lipid drop: inactive

How did CCOC(=O)CCc1c(C)n(CC)c2cc(-c3ccccc3OC)nn2c1=O do in these assays?
GSK3A inh: inactive; STK33 kinase inh: inactive; Rce1 inhib: inactive; GSK3B inh: inactive; Hep lipid drop: inactive; HSV augment: inactive

What do the screens show for `COc1ccc(-c2cc(C(F)(F)F)nc(SCC(=O)NCc3cnn(C)c3C)n2)cc1OC`?
GSK3A inh: inactive; STK33 kinase inh: inactive; Rce1 inhib: active; GSK3B inh: inactive; Hep lipid drop: inactive; HSV augment: inactive

What do the screens show for `O=C(OCc1ccc([N+](=O)[O-])cc1)c1ccc(N2CCCC2)c([N+](=O)[O-])c1`?
GSK3A inh: inactive; STK33 kinase inh: inactive; Rce1 inhib: inactive; GSK3B inh: inactive; Hep lipid drop: inactive; HSV augment: inactive

Results for Nc1ccccc1Oc1ccc2ccccc2c1 ?
GSK3A inh: inactive; STK33 kinase inh: inactive; Rce1 inhib: active; GSK3B inh: inactive; Hep lipid drop: inactive; HSV augment: inactive

Results for Cc1ccc2nc(SCc3cn4cccnc4n3)[nH]c2c1 ?
GSK3A inh: inactive; STK33 kinase inh: inactive; Rce1 inhib: inactive; GSK3B inh: inactive; Hep lipid drop: inactive; HSV augment: inactive

Results for Cc1[nH]c(C)c(S(=O)(=O)NCCc2ccc(S(N)(=O)=O)cc2)c1C(=O)N1CCCC1 ?
GSK3A inh: inactive; STK33 kinase inh: inactive; Rce1 inhib: inactive; GSK3B inh: inactive; Hep lipid drop: inactive

What do the screens show for `CC(C)c1c(C(=O)N/N=C/c2ccsc2)nnn1-c1nonc1N`?
GSK3A inh: inactive; STK33 kinase inh: inactive; Rce1 inhib: active; GSK3B inh: inactive; Hep lipid drop: inactive

Results for C#CC(=O)N(c1cc(OC)ccc1OC)C(C(=O)NC1CCCC1)c1cccs1 (stereo unspecified) ?
GSK3A inh: inactive; STK33 kinase inh: inactive; Rce1 inhib: inactive; GSK3B inh: inactive; HSV augment: inactive

Results for O=C(c1ccc2c3n(nc2c1)-c1ccccc1CO3)N1CCOCC1 ?
GSK3A inh: 50.9; STK33 kinase inh: 43.0; Rce1 inhib: inactive; GSK3B inh: inactive; HSV augment: inactive

How did COc1ccc(CCNC(=O)CSc2nc3[nH]ncc3c(=O)n2-c2ccccc2OC)cc1OC do in these assays?
GSK3A inh: 75; STK33 kinase inh: inactive; Rce1 inhib: inactive; GSK3B inh: inactive; Hep lipid drop: inactive; HSV augment: inactive

How did Cc1cc(C(=O)CN2CCN(CC(=O)Nc3ccc(F)cc3)CC2)c(C)n1C1CC1 do in these assays?
GSK3A inh: inactive; STK33 kinase inh: inactive

Results for NS(=O)(=O)c1ccc(NC(=O)CSc2nnc(-c3ccc(O)cc3)o2)cc1 ?
GSK3A inh: 53.3; STK33 kinase inh: inactive; Rce1 inhib: inactive; GSK3B inh: inactive; Hep lipid drop: inactive

How did CS(=O)(=O)Nc1ccccc1C(=O)Nc1cccc(Cl)c1 do in these assays?
GSK3A inh: inactive; STK33 kinase inh: inactive; Rce1 inhib: active; GSK3B inh: inactive; Hep lipid drop: inactive; HSV augment: inactive

What do the screens show for `Cc1cc(C)cc(Nc2ccc(C(=O)O)cc2N)c1`?
GSK3A inh: inactive; STK33 kinase inh: inactive; Rce1 inhib: active; GSK3B inh: inactive; Hep lipid drop: inactive; HSV augment: inactive

How did N=c1c2c(ncn1CCN1CCOCC1)Oc1ccc3ccccc3c1C2c1ccccc1 (stereo unspecified) do in these assays?
GSK3A inh: inactive; STK33 kinase inh: inactive; Rce1 inhib: inactive; GSK3B inh: inactive; HSV augment: inactive

What do the screens show for `O=C(Nc1ccccc1-c1nc2ccccc2[nH]1)c1ccc(N2C(=O)CCC2=O)cc1`?
GSK3A inh: inactive; STK33 kinase inh: inactive; Rce1 inhib: active; GSK3B inh: inactive; HSV augment: inactive

What do the screens show for `Cc1ccc(C(=O)NCCCNC(=O)COc2ccc(C)c(C)c2)cn1`?
GSK3A inh: inactive; STK33 kinase inh: inactive; Rce1 inhib: inactive; GSK3B inh: inactive; Hep lipid drop: inactive

Results for Cc1noc(C(=O)Nc2ccc(Cl)cc2)c1Cl ?
GSK3A inh: inactive; STK33 kinase inh: inactive; Rce1 inhib: inactive; GSK3B inh: inactive; Hep lipid drop: inactive

What do the screens show for `CC(C)CNc1nc(N)c([N+](=O)[O-])c(NC2CCCCC2)n1`?
GSK3A inh: inactive; STK33 kinase inh: inactive; Rce1 inhib: inactive; GSK3B inh: inactive; Hep lipid drop: inactive

Results for CC(=O)c1c(C)nc(-c2ccccc2)nc1N ?
GSK3A inh: inactive; STK33 kinase inh: inactive; Rce1 inhib: active; GSK3B inh: inactive; Hep lipid drop: inactive; HSV augment: inactive

What do the screens show for `O=C(c1ccco1)N1CCN(c2ccc([N+](=O)[O-])c(N3CCOCC3)c2)CC1`?
GSK3A inh: inactive; STK33 kinase inh: inactive; Rce1 inhib: inactive; GSK3B inh: inactive; Hep lipid drop: inactive; HSV augment: inactive

What do the screens show for `O=C(Nc1cccc(-c2cn3ccccc3n2)c1)C1CC1`?
GSK3A inh: inactive; STK33 kinase inh: inactive; Rce1 inhib: active; GSK3B inh: inactive; Hep lipid drop: inactive; HSV augment: inactive

How did COC(=O)[C@H](Cc1c[nH]c2ccccc12)NC(=O)NCc1ccc(OC)c(OC)c1 do in these assays?
GSK3A inh: inactive; STK33 kinase inh: inactive; Rce1 inhib: inactive; GSK3B inh: inactive; Hep lipid drop: inactive

How did C/C(=N/Nc1ccnc2cc(Cl)ccc12)c1ccc(O)cc1 do in these assays?
GSK3A inh: inactive; STK33 kinase inh: 32; Rce1 inhib: inactive; GSK3B inh: inactive

What do the screens show for `CCOC(=O)Cc1nnc(NC(=O)COc2ccc(C)cc2)s1`?
GSK3A inh: inactive; STK33 kinase inh: 26.5; Rce1 inhib: inactive; GSK3B inh: inactive; HSV augment: inactive

How did O=C(c1ccc2c3n(nc2c1)-c1ccccc1CO3)N1CCCCC1 do in these assays?
GSK3A inh: inactive; STK33 kinase inh: 26.8; Rce1 inhib: inactive; GSK3B inh: inactive; HSV augment: inactive

What do the screens show for `CN(CC(=O)Nc1ccc(N2CCOCC2)cc1)CC(=O)Nc1ccc(C(F)(F)F)cc1`?
GSK3A inh: inactive; STK33 kinase inh: inactive; Rce1 inhib: inactive; GSK3B inh: inactive; Hep lipid drop: inactive; HSV augment: inactive

Results for N#Cc1c2n(c3c(=S)nc[nH]c13)CCCCC2 ?
GSK3A inh: 102.1; STK33 kinase inh: inactive; Rce1 inhib: inactive; GSK3B inh: -92.2; HSV augment: inactive
